From ChEMBL document CHEMBL4219055, “Structure-based design, synthesis, and biological evaluation of imidazo[1,2-b]pyridazine-based p38 MAP kinase inhibitors” (Bioorg Med Chem, 2018) come the findings set out here.

Series [1] in a line: Aqueous solubility in pH 6.8 buffer solution by HPLC analysis. Format: physicochemical.
The nature of series [2]: Metabolic stability in rat liver microsomes at 1 uM after 20 mins in presence of NADPH by HPLC analysis. It is filed as ADME, microsome.
Series [3] can be described thus: Metabolic stability in human liver microsomes at 1 uM after 20 mins in presence of NADPH by HPLC analysis. It is filed as ADME, microsome. For orientation: Liver microsomes are vesicles of endoplasmic reticulum, rich in cytochrome P450 enzymes.
Series [4] in a line: Retention time in human liver microsomes at 1 uM by HPLC analysis. Format: ADME, microsome. An outline of the steps:
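Incubated for 30 min with human liver microsomes. Parent and metabolites were analysed by HPLC and LC/MSⁿ, giving retention times, [M+H]⁺ and major fragment ions.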

Series [5] in a line: Cmax in Crl:CD(SD) rat at 3 mg/kg, po by LC-MS/MS analysis. It is filed as ADME, organism-based. Set-up: dose 3 mg/kg, route oral. To be noted: in vivo. An outline of the steps:
(§1)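 Rats were dosed i.v. at 0.2 mg/kg and p.o. at 3.0 mg/kg. Oral dosing was a suspension in 0.5% methyl cellulose or in corn oil, depending on the compound. Vd and CL came from i.v. dosing. Values are means of three animals.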

The nature of series [6]: Tmax in Crl:CD(SD) rat at 3 mg/kg, po by LC-MS/MS analysis. It is filed as ADME, organism-based. To be noted: in vivo. In outline:
as §1

A short description of series [7]: AUC in Crl:CD(SD) rat at 3 mg/kg, po by LC-MS/MS analysis. The settings on record: in vivo. Format: ADME, organism-based. In outline:
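Rats dosed orally at 3.0 mg/kg as a suspension in either 0.5% methyl cellulose or corn oil, depending on the compound. […] AUCpo is reported as ng·h/mL and is the mean of measurements in three animals.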

Series [8] in a line: MRT in Crl:CD(SD) rat at 3 mg/kg, po by LC-MS/MS analysis. To be noted: in vivo. Format: ADME, organism-based. An outline of the steps: as §1
The nature of series [9]: Volume of distribution in Crl:CD(SD) rat at 0.2 mg/kg, iv by LC-MS/MS analysis. It is filed as ADME, organism-based. To be noted: in vivo. In outline: as §1
A short description of series [10]: Clearance in Crl:CD(SD) rat at 0.2 mg/kg, iv by LC-MS/MS analysis. To be noted: in vivo. Format: ADME, organism-based. In outline:
as §1

Series [11] is described as follows: Oral bioavailability in Crl:CD(SD) rat at 3 mg/kg by LC-MS/MS analysis. It is filed as ADME, organism-based. To be noted: in vivo. An outline of the steps: as §1
[12] abbreviates: pH 6.8 buffer solution, read-out: solubility.

Molecules are shown by their SMILES. Values after ≈ are worked out from the molar mass of the structure shown.

As for `Cc1cc(-c2nc3cccnn3c2-c2ccnc(NC(=O)c3ccncc3)c2)ccc1F`, the solubility (usually how much of the substance goes into solution per volume) in series [1] (setting [12]) is 0.75 µg/mL (≈ 1.77 µM). In series [2], the remaining at 20 min, 1 µM turned out to be 75 µL/min/mg. In series [3], the Stability turned out to be 177 µL/min/mg.
As for `Cc1ccc(C(=O)Nc2cc(-c3c(-c4ccc(F)c(C)c4)nc4cccnn34)ccn2)cn1`, the solubility in series [1] (setting [12]) is 0.38 µg/mL (≈ 0.867 µM). Moreover, in series [2], the remaining at 20 min, 1 µM is 53 µL/min/mg.
In the case of `Cc1cc(-c2nc3cccnn3c2-c2ccnc(NC(=O)c3cc[n+]([O-])c(C)c3)c2)ccc1F`, the solubility in [1] (setting [12]) was found to be 0.91 µg/mL (≈ 2 µM). Also, the remaining at 20 min, 1 µM in series [2] turned out to be 16 µL/min/mg. The same molecule displayed a Retention_time in series [4] of 23 min. In series [5], the highest level (Cmax) was 75 ng/mL. The Tmax (commonly the time from dosing to the highest level) in [6] was determined as 2 h. Besides, in [7], the AUC (in general, the area under the concentration-time curve, a measure of exposure) worked out at 703 ng·h/mL. Moreover, the mean residence time MRT – broadly, the average time that molecules of a dose stay in the body – in series [8] is 5.32 h. For the same molecule, the Vd – broadly, the apparent volume that relates the amount in the body to the concentration in plasma or blood – in series [9] came out at 1.38 L/kg. In addition, the clearance (commonly the rate of elimination divided by the concentration) in [10] was 10 mL/min/kg. In [11], the bioavailability (as a rule, dose-corrected exposure relative to a reference, in per cent) was found to be 13.5%.
Consider `Cc1cc(C(=O)Nc2cc(-c3c(-c4ccc(F)c(C)c4)nc4cccnn34)ccn2)ccn1`, for which the solubility in [1] (setting [12]) was 0.15 µg/mL (≈ 0.342 µM). In [2], the remaining at 20 min, 1 µM was 65 µL/min/mg. In series [3], the Stability came to 132 µL/min/mg. Moreover, the Retention_time in series [4] is on record as 33.4 min.
For `Cc1cc(-c2nc3cccnn3c2-c2ccnc(NC(=O)c3ccc(C)[n+]([O-])c3)c2)ccc1F`, in series [1] (setting [12]), the solubility is 2.4 µg/mL (≈ 5.28 µM). The remaining at 20 min, 1 µM in series [2] was 23 µL/min/mg.
On to `Cc1cc(-c2nc3cccnn3c2-c2ccnc(NC(=O)c3cc[n+]([O-])c(C)c3)c2)ccc1F.O=S(=O)(O)O`, for which the solubility entry in series [1] (buffer) is “Insoluble”. In [5], the peak level (Cmax) was 190 ng/mL. The Tmax in [6] was found to be 1.67 h. In [7], the exposure (AUC) was 2130 ng·h/mL. In series [8], this molecule displayed an MRT of 5.63 h. This molecule returned a Vd in series [9] of 1.38 L/kg. In series [10], the clearance is 10 mL/min/kg. In series [11], the bioavailability worked out at 42.6%.
Turning to `Cc1cc(-c2nc3cccnn3c2-c2ccnc(NC(=O)c3cccnc3)c2)ccc1F`, the solubility in series [1] (setting [12]) came to 0.92 µg/mL (≈ 2.17 µM). Besides, in [2], the remaining at 20 min, 1 µM amounted to 71 µL/min/mg.
